In paper PMC7668563 (International journal of molecular biology (Edmond, Okla.), 2020):
Values belong to the compound of their own block, whether it stands above or below them.

Assays:
[1] = tested on: human colorectal adenocarcinoma cell line, HT-29; experiment: MTT cell viability assay on HT-29, 72 h exposure; format: cell-based; conditions: read-out: IC50 (±SD), HT-29, HT-29, 72 h of exposure
Method in brief: (§1)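 HT-29 was grown in McCoy's 5A with 10% FBS. MCF-7 was grown in MEM with 10% FBS and 0.01 mg/mL insulin. Both were kept at 37°C, 5% CO2, trypsinized at 70–80% confluency and seeded at 1.5×10^4 cells/well for 24 h. Cells were then exposed for 72 h to test compound in 5% DMSO/95% medium, with DMSO-medium controls. MTT was added as a 2.67 mg/mL solution for 2 h. Formazan was dissolved in 10% Triton X-100/isopropanol and read at A570 minus A620. IC50 came from a sigmoidal fit of viability vs log concentration, eight replicas, triplicate, ±SD.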

[2] = molecular target: T1, apo-human transferrin (apo-hTf) (Homo sapiens, UniProt P02787); experiment: Thermodynamic parameters of apo-hTf complex formation; format: binding; conditions: for ∆H° / ∆S°: pH 7.4, from Ksv at 296-317 K
Method in brief: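 Ksv values were obtained from apo-hTf fluorescence quenching at pH 7.4 at 296, 303, 310 and 317 K. ΔH°, ΔS° and ΔG° were derived from linear regression of ln(Ksv) vs 1/T (Van't Hoff equation).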

[3] = molecular target: T1, apo-human transferrin (apo-hTf); experiment: UV-Vis absorbance titration of apo-hTf; format: binding; conditions: for Ka at 280 nm: absorbance at 280 nm; for Association constants, Ka, 280 nm: absorbance of apo-hTf at 280 nm, pH 7.4
[4] = molecular target: T1, apo-human transferrin (apo-hTf); experiment: Far-UV circular dichroism titration of apo-hTf, secondary structure content
Method in brief: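 Apo-hTf (4.0×10−7 mol L−1) in 2 mM Tris-HCl pH 7.4 was titrated with a 1.0×10−3 mol L−1 stock of test compound in Tris-HCl/2% DMSO, to final 0–2.4×10−6 mol L−1. Far-UV CD was recorded from 190–250 nm under nitrogen in a 1.0 cm cell: six scans at 100 nm/min. Baseline was buffer ± DMSO at room temperature. α-Helix was derived from MRE at 208 nm; β-sheet and random coil by the CD-RRG method.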

[5] = molecular target: T1, apo-human transferrin (apo-hTf); experiment: Fluorescence quenching of apo-hTf; format: binding; conditions: for biomolecular quenching rate constant kq: kq=Ksv/τ0; for Stern-Volmer quenching constant Ksv / number of binding sites n: pH 7.4; for quenching association constant Ka: pH 7.4, modified Stern-Volmer
Method in brief: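 Intrinsic fluorescence of apo-hTf in Tris-HCl pH 7.4 was titrated with test compound (Tris-HCl/2% DMSO). Conditions: excitation 280 nm, emission 290–500 nm, slits 10/5 nm, 1.0 cm quartz cell, at 296, 303, 310 and 317 K, triplicate titrations. Intensities were corrected for inner filter effect using absorbances at excitation and emission wavelengths. Ksv came from Stern-Volmer plots of F0/F vs [Q]; kq = Ksv/τ0 (τ0 ~1.0×10−8); Ka and n came from the modified Stern-Volmer equation.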

[6] = tested on: human breast adenocarcinoma cell line, MCF-7; experiment: MTT cell viability assay on MCF-7, 72 h exposure; format: cell-based; conditions: for IC50 (±SD), MCF-7: MCF-7, 72 h of exposure
Method in brief: as §1

[7] = molecular target: T1, apo-human transferrin (apo-hTf); experiment: Fluorescence resonance energy transfer; format: binding; conditions: for Förster critical energy transfer distance R0 / binding distance r (donor-acceptor): k^2=2/3, n=1.336, ØD=0.118; for efficiency of energy transfer E: room temperature, 1.0×10^−5 mol L^−1 each
Method in brief: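 Emission spectrum of 1.0×10−5 mol L−1 apo-hTf and absorption spectrum of 1.0×10−5 mol L−1 test compound were recorded in 20 mM Tris-HCl pH 7.4 at room temperature, 260–450 nm, and their spectral overlap determined. E was calculated from apo-hTf fluorescence without and with equimolar test compound. R0 and donor–acceptor distance r came from Förster equations.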

T1 sequence (P02787 20-698): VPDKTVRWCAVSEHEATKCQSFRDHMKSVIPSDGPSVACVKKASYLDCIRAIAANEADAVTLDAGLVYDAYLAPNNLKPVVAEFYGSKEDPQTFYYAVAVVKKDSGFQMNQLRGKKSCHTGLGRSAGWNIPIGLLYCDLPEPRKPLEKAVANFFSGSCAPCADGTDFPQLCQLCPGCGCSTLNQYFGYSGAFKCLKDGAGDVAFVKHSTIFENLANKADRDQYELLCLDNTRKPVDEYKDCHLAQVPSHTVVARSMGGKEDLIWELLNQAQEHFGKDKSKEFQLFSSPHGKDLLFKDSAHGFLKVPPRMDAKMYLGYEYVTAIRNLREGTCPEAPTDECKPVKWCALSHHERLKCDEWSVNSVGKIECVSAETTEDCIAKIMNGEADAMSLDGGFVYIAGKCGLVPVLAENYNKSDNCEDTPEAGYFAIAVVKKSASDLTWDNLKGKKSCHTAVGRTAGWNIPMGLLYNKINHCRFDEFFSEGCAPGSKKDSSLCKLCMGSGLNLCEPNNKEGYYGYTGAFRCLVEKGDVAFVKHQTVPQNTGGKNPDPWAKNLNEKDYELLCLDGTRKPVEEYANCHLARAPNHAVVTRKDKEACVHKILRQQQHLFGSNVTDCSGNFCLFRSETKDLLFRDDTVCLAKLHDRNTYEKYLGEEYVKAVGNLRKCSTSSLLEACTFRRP

IC50 [1]: 266 µM
∆G° ([2]; 296 K): -5.963 kcal/mol
∆G° ([2]; 303 K): -6.164 kcal/mol
∆G° ([2]; 310 K): -6.362 kcal/mol
∆G° ([2]; 317 K): -6.561 kcal/mol
∆H° [2]: 2.431 kcal/mol
∆S° [2]: 118.65 J/mol K
Ka at 280 nm [3]: 3000 M⁻¹
Association constants, Ka, 280 nm [3]: 3 10^3 M^−1
other secondary structure content of apo-hTf ([4]; compound concentration 0.4 (M)): 19.5%
random coil content of apo-hTf ([4]; compound concentration 0.4 (M)): 33.8%
α-helix content of apo-hTf ([4]; compound concentration 0.4 (M)): 29%
β-sheet content of apo-hTf ([4]; compound concentration 0.4 (M)): 17.7%
other secondary structure content of apo-hTf ([4]; compound concentration 0.8 (M)): 19.4%
random coil content of apo-hTf ([4]; compound concentration 0.8 (M)): 34%
α-helix content of apo-hTf ([4]; compound concentration 0.8 (M)): 28.7%
β-sheet content of apo-hTf ([4]; compound concentration 0.8 (M)): 17.9%
other secondary structure content of apo-hTf ([4]; compound concentration 1.2 (M)): 19.7%
random coil content of apo-hTf ([4]; compound concentration 1.2 (M)): 34.2%
α-helix content of apo-hTf ([4]; compound concentration 1.2 (M)): 27.6%
β-sheet content of apo-hTf ([4]; compound concentration 1.2 (M)): 18.5%
other secondary structure content of apo-hTf ([4]; compound concentration 1.6 (M)): 19.8%
random coil content of apo-hTf ([4]; compound concentration 1.6 (M)): 34.4%
α-helix content of apo-hTf ([4]; compound concentration 1.6 (M)): 26.9%
β-sheet content of apo-hTf ([4]; compound concentration 1.6 (M)): 18.9%
other secondary structure content of apo-hTf ([4]; compound concentration 2 (M)): 20.2%
random coil content of apo-hTf ([4]; compound concentration 2 (M)): 34.6%
α-helix content of apo-hTf ([4]; compound concentration 2 (M)): 26.2%
β-sheet content of apo-hTf ([4]; compound concentration 2 (M)): 19%
other secondary structure content of apo-hTf ([4]; compound concentration 2.4 (M)): 20.4%
random coil content of apo-hTf ([4]; compound concentration 2.4 (M)): 34.8%
α-helix content of apo-hTf ([4]; compound concentration 2.4 (M)): 25.4%
β-sheet content of apo-hTf ([4]; compound concentration 2.4 (M)): 19.4%
biomolecular quenching rate constant kq ([5]; 296 K): 2.523e+12 M⁻¹ s⁻¹
Stern-Volmer quenching constant Ksv ([5]; 296 K): 25230 M⁻¹
number of binding sites n ([5]; 296 K): 1.26
quenching association constant Ka ([5]; 296 K): 325300 M⁻¹
biomolecular quenching rate constant kq ([5]; 303 K): 2.804e+12 M⁻¹ s⁻¹
Stern-Volmer quenching constant Ksv ([5]; 303 K): 28040 M⁻¹
number of binding sites n ([5]; 303 K): 1.27
quenching association constant Ka ([5]; 303 K): 408100 M⁻¹
biomolecular quenching rate constant kq ([5]; 310 K): 3.056e+12 M⁻¹ s⁻¹
Stern-Volmer quenching constant Ksv ([5]; 310 K): 30560 M⁻¹
number of binding sites n ([5]; 310 K): 1.28
quenching association constant Ka ([5]; 310 K): 485500 M⁻¹
biomolecular quenching rate constant kq ([5]; 317 K): 3.323e+12 M⁻¹ s⁻¹
Stern-Volmer quenching constant Ksv ([5]; 317 K): 33230 M⁻¹
number of binding sites n ([5]; 317 K): 1.29
quenching association constant Ka ([5]; 317 K): 562300 M⁻¹
IC50 ([6]; read-out: IC50 (±SD), MCF-7, MCF-7, 72 h of exposure): 1300 µM
Förster critical energy transfer distance R0 [7]: 2.56 nm
binding distance r (donor-acceptor) [7]: 3.04 nm
efficiency of energy transfer E [7]: 0.26
SMILES: C1CCCC1.C1CCCC1.[Cl][Nb][Cl] [Cp2NbCl2]

SMILES: [Cl][Zr+2][Cl].c1cc[cH-]c1.c1cc[cH-]c1 [Cp2ZrCl2]
IC50 [1]: 774 µM
∆G° ([2]; 296 K): -4.57 kcal/mol
∆G° ([2]; 303 K): -4.584 kcal/mol
∆G° ([2]; 310 K): -4.598 kcal/mol
∆G° ([2]; 317 K): -4.613 kcal/mol
∆H° [2]: -3.975 kcal/mol
∆S° [2]: 8.41 J/mol K
Ka at 280 nm [3]: 2220 M⁻¹
Association constants, Ka, 280 nm [3]: 2.22 10^3 M^−1
other secondary structure content of apo-hTf ([4]; compound concentration 0.4 (M)): 18.9%
random coil content of apo-hTf ([4]; compound concentration 0.4 (M)): 33.8%
α-helix content of apo-hTf ([4]; compound concentration 0.4 (M)): 29.2%
β-sheet content of apo-hTf ([4]; compound concentration 0.4 (M)): 18.1%
other secondary structure content of apo-hTf ([4]; compound concentration 0.8 (M)): 18.8%
random coil content of apo-hTf ([4]; compound concentration 0.8 (M)): 33.9%
α-helix content of apo-hTf ([4]; compound concentration 0.8 (M)): 29.1%
β-sheet content of apo-hTf ([4]; compound concentration 0.8 (M)): 18.2%
other secondary structure content of apo-hTf ([4]; compound concentration 1.2 (M)): 18.8%
random coil content of apo-hTf ([4]; compound concentration 1.2 (M)): 33.9%
α-helix content of apo-hTf ([4]; compound concentration 1.2 (M)): 29%
β-sheet content of apo-hTf ([4]; compound concentration 1.2 (M)): 18.3%
other secondary structure content of apo-hTf ([4]; compound concentration 1.6 (M)): 18.9%
random coil content of apo-hTf ([4]; compound concentration 1.6 (M)): 33.9%
α-helix content of apo-hTf ([4]; compound concentration 1.6 (M)): 28.8%
β-sheet content of apo-hTf ([4]; compound concentration 1.6 (M)): 18.4%
other secondary structure content of apo-hTf ([4]; compound concentration 2 (M)): 18.9%
random coil content of apo-hTf ([4]; compound concentration 2 (M)): 34%
α-helix content of apo-hTf ([4]; compound concentration 2 (M)): 28.6%
β-sheet content of apo-hTf ([4]; compound concentration 2 (M)): 18.5%
other secondary structure content of apo-hTf ([4]; compound concentration 2.4 (M)): 18.9%
random coil content of apo-hTf ([4]; compound concentration 2.4 (M)): 34.1%
α-helix content of apo-hTf ([4]; compound concentration 2.4 (M)): 28.4%
β-sheet content of apo-hTf ([4]; compound concentration 2.4 (M)): 18.6%
biomolecular quenching rate constant kq ([5]; 296 K): 2.39e+11 M⁻¹ s⁻¹
Stern-Volmer quenching constant Ksv ([5]; 296 K): 2390 M⁻¹
number of binding sites n ([5]; 296 K): 1.07
quenching association constant Ka ([5]; 296 K): 4400 M⁻¹
biomolecular quenching rate constant kq ([5]; 303 K): 1.97e+11 M⁻¹ s⁻¹
Stern-Volmer quenching constant Ksv ([5]; 303 K): 1970 M⁻¹
number of binding sites n ([5]; 303 K): 1.03
quenching association constant Ka ([5]; 303 K): 2600 M⁻¹
biomolecular quenching rate constant kq ([5]; 310 K): 1.79e+11 M⁻¹ s⁻¹
Stern-Volmer quenching constant Ksv ([5]; 310 K): 1790 M⁻¹
number of binding sites n ([5]; 310 K): 1.01
quenching association constant Ka ([5]; 310 K): 2000 M⁻¹
biomolecular quenching rate constant kq ([5]; 317 K): 1.5e+11 M⁻¹ s⁻¹
Stern-Volmer quenching constant Ksv ([5]; 317 K): 1500 M⁻¹
number of binding sites n ([5]; 317 K): 1
quenching association constant Ka ([5]; 317 K): 1600 M⁻¹
IC50 (±SD), MCF-7 [6]: proliferative activity
IC50 (±SD), MCF-7 ([6]; listed as Cp^2ZrCl^2): Proliferative
Förster critical energy transfer distance R0 [7]: 7.3 nm
binding distance r (donor-acceptor) [7]: 10.03 nm
efficiency of energy transfer E [7]: 0.129
